Reference: ChEMBL document CHEMBL1124947, “Cationic antiprotozoal drugs. Trypanocidal activity of 2-(4'-formylphenyl)imidazo[1,2-a]pyridinium guanylhydrazones and related derivatives of quaternary heteroaromatic compounds” (J Med Chem, 1990)

Columns and labels:
Format in all cases: functional
Mus musculus [1] = assay: Trypanocidal Activity at I.C.E. value 0.72 when administered subcutaneously.
Method in brief: (§1)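 Mice, in groups of five per dose, were given a standard inoculum of blood-stage T. rhodesiense that is lethal to all untreated controls, then dosed subcutaneously. Usually 11 dose levels were used (2^n × 0.42 mg/kg).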

Mus musculus [2] = assay: Trypanocidal Activity at I.C.E. value 0.24 when administered perorally.
Mus musculus [3] = assay: Trypanocidal Activity at I.C.E. value 0.75 when administered subcutaneously.; method in brief: as §1
[4] = test system: Trypanosoma brucei rhodesiense; assay: In Vitro measurement of inhibition of thymidine uptake in cell culture of Trypanosoma rhodesiense; details: read-out: ID50 (the source's name)
Method in brief: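 Parasites harvested from infected rats and incubated 3 h across a drug concentration series, usually 0.1–100 µg/mL. Incorporation of radiolabeled thymidine measured. ID50 is the concentration (µg/mL) producing 50% inhibition.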

Mus musculus [5] = assay: Trypanocidal Activity at I.C.E. value 0.52 when administered subcutaneously.
Method in brief: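 Blood-stage T. rhodesiense infection came from a standard inoculum lethal to all untreated mice. Drug was given by subcutaneous injection to groups of five mice. Survival beyond 30 days counted as cure. […] Sub-curative doses scored 0, and data were normalized at each dose.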

[6] = test system: Trypanosoma brucei rhodesiense; assay: In Vitro measurement of inhibition of leucine uptake in cell culture of Trypanosoma rhodesiense; details: read-out: ID50 (the source's name)
Method in brief: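 Trypanosomes harvested from infected rats, cultured 3 h with several concentrations of drug, usually 0.1–100 µg/mL. Radiolabeled L-leucine uptake measured. ID50 is the concentration in µg/mL giving 50% inhibition of incorporation.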

Mus musculus [7] = assay: Trypanocidal Activity at I.C.E. value 0.60 when administered perorally.
Mus musculus [8] = assay: Trypanocidal Activity at I.C.E. value 0.56 when administered subcutaneously.; method in brief: as §1
Mus musculus [9] = assay: Trypanocidal Activity at I.C.E. value 0.27 when administered perorally.
Mus musculus [10] = assay: Trypanocidal Activity at I.C.E. value 0.92 when administered subcutaneously.; method in brief: as §1

How did the CD50 (Mus musculus [1]) turn out when `Br.C[n+]1c(/C=C/c2ccc(/C=N/NC(=N)NO)cc2)cn2ccccc21.[Br-]` was run?
The CD50 was 0.2 mg/kg.

Which results are given for `Br.Cc1cccc2n1cc(COc1ccc(/C=N/NC(=N)N3CCCC3)cc1)[n+]2C.[Br-]`?
CD50 (Mus musculus [2]): 53 mg/kg; CD50 (Mus musculus [3]): 0.4 mg/kg

What does the source list for `CNC(=N)N/N=C/c1ccc(-c2cn3ccsc3[n+]2C)cc1.I.[I-]`?
IC50 [4]: 1.5 µg/mL; CD50 (Mus musculus [5]): 0.4 mg/kg; IC50 [6]: 1.2 µg/mL; CD50 (Mus musculus [7]): 6.6 mg/kg

For `CN(C)C(=N)N/N=C/c1ccc(-c2cn3ccsc3[n+]2C)cc1.I.[I-]`, which IC50 [4] is on record?
Its IC50 is 1 µg/mL.

What about the IC50 [6] of the same molecule?
The IC50 was 1 µg/mL.

What about the CD50 (Mus musculus [8]) of the same molecule?
Its CD50 is 0.2 mg/kg.

With `Br.CCCSc1ccc2n(c1)cc(-c1ccc(/C=N/NC(=N)N)cc1)[n+]2C.[Br-]` as the molecule, how does the CD50 (Mus musculus [9]) read?
Its CD50 is 26 mg/kg.

What about the CD50 (Mus musculus [10]) of the same molecule?
Its CD50 is 0.2 mg/kg.
